Results taken from ChEMBL document CHEMBL4823258, “Development of Dimethylisoxazole-Attached Imidazo[1,2-a]pyridines as Potent and Selective CBP/P300 Inhibitors” (J Med Chem, 2021).
The source made the active and inactive calls. No cut-off for these calls is given here.

How the values were obtained:
Homo sapiens = species: Homo sapiens; experiment: Selectivity ratio of IC50 for His-tagged BRD4 BD1 (unknown origin) using biotinylated-JQ1 peptide as substrate to IC50 for His-tagged CBP (unknown origin) using biotinylated-H3K56ac peptide as substrate incubated for 1 hr by AlphaScreen assay
CREB-binding protein [1] = molecular target: T1, CREB-binding protein (Homo sapiens, UniProt Q92793); experiment: Inhibition of His-tagged CBP (unknown origin) using biotinylated-H3K56ac peptide as substrate incubated for 1 hr by AlphaScreen assay
Target sequence in this assay (Q92793 whole entry): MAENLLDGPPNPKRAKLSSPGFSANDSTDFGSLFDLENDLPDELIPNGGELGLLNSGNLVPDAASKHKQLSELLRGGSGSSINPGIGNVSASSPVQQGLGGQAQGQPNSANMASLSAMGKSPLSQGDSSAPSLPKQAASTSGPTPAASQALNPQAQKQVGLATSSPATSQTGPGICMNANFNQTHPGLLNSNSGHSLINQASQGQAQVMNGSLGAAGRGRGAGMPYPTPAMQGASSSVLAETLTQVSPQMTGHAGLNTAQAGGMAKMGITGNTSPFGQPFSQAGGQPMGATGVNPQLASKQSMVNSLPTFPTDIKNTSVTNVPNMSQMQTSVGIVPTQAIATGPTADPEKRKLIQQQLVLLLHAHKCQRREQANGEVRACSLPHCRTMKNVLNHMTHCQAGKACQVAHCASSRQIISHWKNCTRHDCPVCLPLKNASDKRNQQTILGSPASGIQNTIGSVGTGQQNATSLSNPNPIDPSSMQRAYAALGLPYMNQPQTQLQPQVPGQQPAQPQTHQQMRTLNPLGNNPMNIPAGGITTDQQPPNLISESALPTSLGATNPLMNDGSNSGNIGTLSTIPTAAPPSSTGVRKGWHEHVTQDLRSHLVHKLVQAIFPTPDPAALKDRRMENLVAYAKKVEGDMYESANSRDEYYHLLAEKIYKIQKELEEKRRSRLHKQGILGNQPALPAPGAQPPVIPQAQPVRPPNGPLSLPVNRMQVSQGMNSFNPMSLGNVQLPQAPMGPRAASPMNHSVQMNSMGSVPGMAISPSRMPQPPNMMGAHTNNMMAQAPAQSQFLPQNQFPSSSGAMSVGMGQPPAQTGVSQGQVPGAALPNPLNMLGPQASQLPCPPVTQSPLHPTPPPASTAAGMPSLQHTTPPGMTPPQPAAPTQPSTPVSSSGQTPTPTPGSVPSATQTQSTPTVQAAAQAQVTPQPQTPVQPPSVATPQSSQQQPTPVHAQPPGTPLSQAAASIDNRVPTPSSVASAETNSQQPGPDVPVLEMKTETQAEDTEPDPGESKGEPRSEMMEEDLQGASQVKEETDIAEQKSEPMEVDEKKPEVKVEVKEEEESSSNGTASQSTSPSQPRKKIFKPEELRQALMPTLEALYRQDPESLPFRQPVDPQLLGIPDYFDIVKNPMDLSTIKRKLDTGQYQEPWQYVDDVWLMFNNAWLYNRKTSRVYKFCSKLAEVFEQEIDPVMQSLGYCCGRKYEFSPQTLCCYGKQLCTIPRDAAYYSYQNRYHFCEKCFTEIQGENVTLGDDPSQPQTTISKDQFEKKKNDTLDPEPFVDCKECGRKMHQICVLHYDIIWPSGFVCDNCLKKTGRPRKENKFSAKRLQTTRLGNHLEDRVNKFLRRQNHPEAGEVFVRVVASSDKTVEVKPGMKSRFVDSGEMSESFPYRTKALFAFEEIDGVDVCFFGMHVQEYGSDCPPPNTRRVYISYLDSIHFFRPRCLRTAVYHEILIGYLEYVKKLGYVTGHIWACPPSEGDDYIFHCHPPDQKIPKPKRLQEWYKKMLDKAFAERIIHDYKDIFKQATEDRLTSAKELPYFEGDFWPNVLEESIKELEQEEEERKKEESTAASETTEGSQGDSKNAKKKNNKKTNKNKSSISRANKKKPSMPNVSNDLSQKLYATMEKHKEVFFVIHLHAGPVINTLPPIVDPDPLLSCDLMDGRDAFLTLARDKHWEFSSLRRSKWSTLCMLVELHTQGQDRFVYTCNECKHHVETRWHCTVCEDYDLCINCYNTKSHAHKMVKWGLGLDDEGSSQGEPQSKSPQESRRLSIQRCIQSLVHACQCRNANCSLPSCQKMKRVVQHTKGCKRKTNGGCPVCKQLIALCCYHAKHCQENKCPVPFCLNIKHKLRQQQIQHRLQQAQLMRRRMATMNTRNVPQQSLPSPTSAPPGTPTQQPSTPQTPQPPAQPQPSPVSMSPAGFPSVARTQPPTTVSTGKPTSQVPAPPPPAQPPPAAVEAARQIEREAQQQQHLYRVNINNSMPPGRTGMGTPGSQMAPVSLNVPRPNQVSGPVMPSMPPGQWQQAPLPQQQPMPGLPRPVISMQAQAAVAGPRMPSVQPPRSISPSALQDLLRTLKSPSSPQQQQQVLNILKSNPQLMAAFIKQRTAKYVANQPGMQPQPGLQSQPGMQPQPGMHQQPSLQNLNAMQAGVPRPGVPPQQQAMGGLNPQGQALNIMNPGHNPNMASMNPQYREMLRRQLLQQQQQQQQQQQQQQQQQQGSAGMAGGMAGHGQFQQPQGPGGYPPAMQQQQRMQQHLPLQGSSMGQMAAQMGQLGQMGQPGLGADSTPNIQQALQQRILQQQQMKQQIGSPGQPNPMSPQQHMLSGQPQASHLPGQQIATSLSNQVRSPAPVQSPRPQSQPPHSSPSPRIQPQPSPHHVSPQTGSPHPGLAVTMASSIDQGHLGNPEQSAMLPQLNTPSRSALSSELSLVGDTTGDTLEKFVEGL

[2] = molecular target: T2, Bromodomain-containing protein 4 (Homo sapiens, UniProt O60885); experiment: Inhibition of His-tagged BRD4 BD1 (unknown origin) using biotinylated-JQ1 peptide as substrate incubated for 1 hr by AlphaScreen assay
[3] = molecular target: T3, Histone acetyltransferase p300 (Homo sapiens, UniProt Q09472); experiment: Binding affinity to human partial length EP300 (A1040 to G1161 residues) expressed in bacterial expression system by BromoELECT assay
Summary of the method: (§1)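 Kd by Eurofins BromoELECT, standard protocol, measured in duplicate.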

[4] = molecular target: T2, Bromodomain-containing protein 4; experiment: Binding affinity to human partial length BRD4 bromodomain 1 long isoform (N44 to E168 residues) expressed in bacterial expression system assessed as melting temperature by differential scanning fluorometry (reference value: 50.1 degreeC)
[5] = molecular target: T2, Bromodomain-containing protein 4; experiment: Binding affinity to human partial length BRD4 bromodomain 1 long isoform (N44 to E168 residues) expressed in bacterial expression system by BromoELECT assay; summary of the method: as §1
CREB-binding protein [6] = molecular target: T1, CREB-binding protein; experiment: Binding affinity to human partial length CREBBP (R1081 to G1197 residues) expressed in bacterial expression system assessed as melting temperature by differential scanning fluorometry (reference value: 46.7 degreeC)
Target sequence in this assay (Q92793 2-2442 limits assumed): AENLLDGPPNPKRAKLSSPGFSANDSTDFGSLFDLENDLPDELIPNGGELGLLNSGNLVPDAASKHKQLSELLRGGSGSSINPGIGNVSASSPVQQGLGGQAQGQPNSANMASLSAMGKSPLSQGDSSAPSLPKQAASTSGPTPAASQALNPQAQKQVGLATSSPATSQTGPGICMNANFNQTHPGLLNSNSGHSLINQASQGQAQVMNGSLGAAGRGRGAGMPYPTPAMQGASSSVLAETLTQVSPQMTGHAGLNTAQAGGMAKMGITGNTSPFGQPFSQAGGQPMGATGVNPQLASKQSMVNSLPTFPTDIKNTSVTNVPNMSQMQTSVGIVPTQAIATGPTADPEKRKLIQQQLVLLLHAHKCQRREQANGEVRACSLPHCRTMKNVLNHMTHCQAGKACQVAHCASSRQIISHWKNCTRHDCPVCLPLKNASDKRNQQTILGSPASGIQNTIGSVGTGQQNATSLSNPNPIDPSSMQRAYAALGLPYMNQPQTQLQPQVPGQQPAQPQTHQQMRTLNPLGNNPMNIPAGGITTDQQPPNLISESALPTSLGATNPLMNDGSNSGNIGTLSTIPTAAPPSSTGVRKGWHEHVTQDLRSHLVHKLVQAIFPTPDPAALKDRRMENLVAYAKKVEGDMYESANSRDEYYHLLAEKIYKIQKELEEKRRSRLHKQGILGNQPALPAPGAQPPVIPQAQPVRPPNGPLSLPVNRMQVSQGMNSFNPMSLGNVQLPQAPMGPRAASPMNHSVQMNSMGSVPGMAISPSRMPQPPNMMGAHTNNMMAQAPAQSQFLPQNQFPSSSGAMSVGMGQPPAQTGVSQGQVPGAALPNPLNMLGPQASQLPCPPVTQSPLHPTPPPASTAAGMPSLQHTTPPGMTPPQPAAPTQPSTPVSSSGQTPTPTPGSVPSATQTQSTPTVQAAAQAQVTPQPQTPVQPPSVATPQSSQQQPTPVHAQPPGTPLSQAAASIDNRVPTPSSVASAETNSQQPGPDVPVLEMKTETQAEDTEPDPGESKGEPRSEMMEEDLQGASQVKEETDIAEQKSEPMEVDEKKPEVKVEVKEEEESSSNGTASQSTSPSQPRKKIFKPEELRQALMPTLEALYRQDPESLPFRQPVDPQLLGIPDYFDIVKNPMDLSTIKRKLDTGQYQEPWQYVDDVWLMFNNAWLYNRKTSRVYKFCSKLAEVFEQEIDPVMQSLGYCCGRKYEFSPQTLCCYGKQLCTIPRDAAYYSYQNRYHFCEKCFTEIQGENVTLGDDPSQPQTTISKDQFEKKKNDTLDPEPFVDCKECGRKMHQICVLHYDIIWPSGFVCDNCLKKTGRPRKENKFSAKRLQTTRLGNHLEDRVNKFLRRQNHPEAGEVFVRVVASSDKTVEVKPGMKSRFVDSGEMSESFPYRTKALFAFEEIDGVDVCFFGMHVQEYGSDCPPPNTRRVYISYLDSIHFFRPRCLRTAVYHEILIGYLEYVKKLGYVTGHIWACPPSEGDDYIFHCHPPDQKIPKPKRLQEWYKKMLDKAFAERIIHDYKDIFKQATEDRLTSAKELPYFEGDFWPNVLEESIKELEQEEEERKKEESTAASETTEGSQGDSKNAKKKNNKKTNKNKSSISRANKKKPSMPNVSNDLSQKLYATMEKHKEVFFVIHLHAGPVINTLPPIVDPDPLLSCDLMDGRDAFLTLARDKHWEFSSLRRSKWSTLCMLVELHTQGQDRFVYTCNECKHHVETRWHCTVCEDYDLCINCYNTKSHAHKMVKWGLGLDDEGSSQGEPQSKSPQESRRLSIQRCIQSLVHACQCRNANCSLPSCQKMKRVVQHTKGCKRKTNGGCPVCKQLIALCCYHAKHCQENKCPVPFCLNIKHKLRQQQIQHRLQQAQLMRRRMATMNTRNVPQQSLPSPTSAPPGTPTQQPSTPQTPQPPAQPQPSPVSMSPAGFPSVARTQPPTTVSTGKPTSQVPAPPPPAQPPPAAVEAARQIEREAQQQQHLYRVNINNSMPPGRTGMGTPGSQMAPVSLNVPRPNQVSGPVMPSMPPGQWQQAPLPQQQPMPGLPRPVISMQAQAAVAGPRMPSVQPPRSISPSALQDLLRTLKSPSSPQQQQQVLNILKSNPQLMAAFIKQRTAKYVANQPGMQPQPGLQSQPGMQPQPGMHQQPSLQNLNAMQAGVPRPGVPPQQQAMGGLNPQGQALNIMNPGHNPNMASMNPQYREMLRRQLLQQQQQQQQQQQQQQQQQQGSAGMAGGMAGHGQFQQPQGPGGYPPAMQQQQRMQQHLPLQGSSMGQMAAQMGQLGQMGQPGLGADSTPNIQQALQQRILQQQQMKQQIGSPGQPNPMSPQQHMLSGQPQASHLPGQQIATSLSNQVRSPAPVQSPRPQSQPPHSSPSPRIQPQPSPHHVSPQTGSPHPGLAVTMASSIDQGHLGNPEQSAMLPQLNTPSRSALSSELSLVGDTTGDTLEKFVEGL

CREB-binding protein [7] = molecular target: T1, CREB-binding protein; experiment: Inhibition of CBP in human MOLM-13 cells assessed as reduction in H3K27Ac level at 1 to 10 uM incubated for 2 hrs by Western blot analysis; type: cell-based; conditions: dose 1-10 µM
Target sequence in this assay (Q92793 2-2442 limits assumed): as above

CREB-binding protein [8] = molecular target: T1, CREB-binding protein; experiment: Binding affinity to human partial length CREBBP (R1081 to G1197 residues) expressed in bacterial expression system by BromoELECT assay; summary of the method: as §1
Target sequence in this assay (Q92793 whole entry): as the sequence (Q92793 whole entry) above

MOLM-13 = experiment: Cytotoxicity against human MOLM-13 cells assessed as cell growth inhibition incubated for 5 days by CellTiter-Glo luminescence assay; type: functional, cell-based; conditions: MOLM-13, 120 h
CREB-binding protein [9] = molecular target: T1, CREB-binding protein; experiment: Inhibition of CBP in human MOLM-13 cells assessed as depletion of Myc at 1 to 10 uM incubated for 2 hrs by Western blot analysis; type: cell-based; conditions: dose 1-10 µM
Target sequence in this assay (Q92793 2-2442 limits assumed): as the sequence (Q92793 2-2442 limits assumed) above

[10] = molecular target: T3, Histone acetyltransferase p300; experiment: Binding affinity to human partial length EP300 (A1040 to G1161 residues) expressed in bacterial expression system assessed as melting temperature by differential scanning fluorometry (reference value: 42.1 degreeC)
CREB-binding protein [11] = molecular target: T1, CREB-binding protein; experiment: Inhibition of CBP in human MOLM-13 cells assessed as reduction in H3K27Ac level at 3 uM incubated for 2 hrs
Target sequence in this assay (Q92793 2-2442 limits assumed): as above

[12] = molecular target: CREB-binding protein/Histone acetyltransferase p300 (Homo sapiens) (UniProt Q09472+Q92793); experiment: Inhibition of CBP/EP300 in human MM1.S cells assessed as perturbation of IRF4/Myc axis at 2.5 uM incubated for 24 hrs by immunoblot analysis

Row | SMILES | Ratio IC50 (Homo sapiens) | IC50 [2] | also measured
1 | COc1ccc(CCCc2nc3cc(-c4c(C)noc4C)ccn3c2NC(C)(C)CC(C)(C)C)cc1 | 1 | > 50 µM | IC50 (CREB-binding protein [1]): > 50 µM
2 | COc1ccc(-c2nc3cc(C)cc(C)n3c2NC23CC4CC(CC(C4)C2)C3)cc1 | > 3 | > 50 µM | 
3 | COc1ccc(CCc2nc3cc(-c4c(C)noc4C)ccn3c2NC(C)(C)CC(C)(C)C)cc1 | > 2 | > 50 µM | 
4 | CN1Cc2cc(-c3ccn4c(NC5CCCCC5)c(CCc5ccccc5)nc4c3)ccc2NC1=O | 1 |  | 
5 | CCOc1ccc(CCc2nc3cc(-c4c(C)noc4C)ccn3c2NC2CCCCC2)cc1Cl | 20 | > 50 µM | 
6 | COc1ccc(CCCc2nc3cc(-c4c(C)noc4C)ccn3c2NC2CCCCC2)cc1 | 3 |  | 
7 | COc1ccc(CCc2nc3cc(-c4c(C)noc4C)ccn3c2NC2CCCCC2)cc1Cl |  |  | Kd [3]: 0.215 µM; Tm [4]: 50.1 °C; Kd [5]: > 10 µM; Tm (CREB-binding protein [6]): 51.7 °C; inhibition (CREB-binding protein [7]): Active; Kd (CREB-binding protein [8]): 0.315 µM; IC50 (MOLM-13): 1.74 µM; inhibition (CREB-binding protein [9]): Active; Tm [10]: 47 °C; inhibition (CREB-binding protein [11]): Active; inhibition [12]: Active
8 | Cc1noc(C)c1-c1ccn2c(NC(C)(C)CC(C)(C)C)c(CCc3ccc(OC(C)C)cc3)nc2c1 | 1 | > 50 µM | IC50 (CREB-binding protein [1]): > 50 µM
9 | CCOc1ccc(CCc2nc3cc(-c4c(C)noc4C)ccn3c2NC(C)(C)CC(C)(C)C)cc1 | > 1 |  | 
10 | COc1ccc(-c2nc3cc(-c4c(C)noc4C)ccn3c2NC2CCCCC2)cc1 | > 4 | > 50 µM | 
11 | CCCOc1ccc(CCc2nc3cc(-c4c(C)noc4C)ccn3c2NC2CCCCC2)cc1 | 28 |  | 
12 | COc1ccc(CCCc2nc3cc(-c4c(C)noc4C)ccn3c2NC2CCCCC2)cc1Cl | 3 | 24.5 µM | Tm [4]: 51.6 °C; Tm (CREB-binding protein [6]): 55.2 °C; Tm [10]: 50.6 °C; IC50 (CREB-binding protein [1]): 8.96 µM
13 | COc1ccc(Cc2nc3cc(-c4c(C)noc4C)ccn3c2NC2CCCCC2)cc1 | 2 |  | 
14 | Cc1noc(C)c1-c1ccc2nc(-c3ccc(N4CCN(C(=O)CCCC(=O)NCCCOCCOCCOCCCNC(=O)CCCC[C@@H]5SC[C@@H]6NC(=O)N[C@@H]65)CC4)cc3)c(NC3CCCCC3)n2c1 |  |  | Kd [3]: 13 µM
15 | COc1ccc(CCc2nc3cc(-c4c(C)noc4C)ccn3c2NC(C)C)cc1 | 34 |  | IC50 (CREB-binding protein [1]): 0.29 µM
16 | Cc1noc(C)c1-c1ccn2c(NCC(=O)OC(C)(C)C)c(CCc3ccccc3)nc2c1 | > 6 | > 50 µM | 
17 | COc1ccc(CCc2nc3cc(-c4c(C)noc4C)ccn3c2NC(C)(C)C)cc1 | > 21 | > 50 µM | 
18 | COc1ccc(CCc2nc3cc(-c4c(C)noc4C)ccn3c2NC2CCCCC2)cc1 | 41 |  | Kd [3]: 0.285 µM; Tm [4]: 51.1 °C; Kd [5]: 9.2 µM; Tm (CREB-binding protein [6]): 51.5 °C; Kd (CREB-binding protein [8]): 0.265 µM; Tm [10]: 46.8 °C

Row | SMILES | Ratio IC50 (Homo sapiens) | IC50 [2] | also measured
19 | COc1ccc(-c2nc3cc(-c4c(C)noc4C)ccn3c2NC23CC4CC(CC(C4)C2)C3)cc1 | > 23 | > 50 µM | 
20 | CCOc1ccc(CCc2nc3cc(-c4c(C)noc4C)ccn3c2NC(C)(C)CC(C)(C)C)cc1Cl | > 2 | > 50 µM | 
21 | COc1ccc(CCc2nc3cc(-c4c(C)noc4C)ccn3c2NC(C)C)cc1OC | 6 |  | 
22 | Cc1noc(C)c1-c1ccn2c(NC3CCCCC3)c(CCc3ccccc3)nc2c1 | 10 |  | Tm [4]: 51 °C; Tm (CREB-binding protein [6]): 49.2 °C; Tm [10]: 44.7 °C
23 | COc1ccc(-c2nc3cc(-c4c(C)noc4C)ccn3c2NCC(=O)OC(C)(C)C)cc1 | > 3 |  | 
24 | COc1ccc(CCc2nc3cc(-c4c(C)noc4C)ccc3n2C[C@H](C)N2CCOCC2)cc1Cl |  | 7.94 µM | IC50 (MOLM-13): 1.53 µM
25 | COc1ccc(CCc2nc3cc(-c4c(C)noc4C)ccn3c2NCCN2CCOCC2)cc1 | 7 |  | 
26 | Cc1noc(C)c1-c1ccn2c(NC(C)(C)C)c(CCc3ccccc3)nc2c1 | 6 |  | 
27 | COc1ccc(-c2nc3cc(C)cc(C)n3c2NC(C)(C)CC(C)(C)C)cc1 | > 3 | > 50 µM | 
28 | Cc1[nH]nc2cc(-c3ccn4c(NC5CCCCC5)c(CCc5ccccc5)nc4c3)ccc12 | 0.06 | 0.51 µM | IC50 (CREB-binding protein [1]): 8.02 µM; inhibition [12]: inactive
29 | Cc1noc2cc(-c3ccn4c(NC5CCCCC5)c(CCc5ccccc5)nc4c3)ccc12 | 0.06 | 3.02 µM | IC50 (CREB-binding protein [1]): > 50 µM; inhibition [12]: inactive
30 | COc1ccc(CCc2nc3cc(-c4c(C)noc4C)ccn3c2NCc2ccc(Cl)cc2)cc1 | 5 | 7.94 µM | IC50 (CREB-binding protein [1]): 1.6 µM
31 | Cc1noc(C)c1-c1ccn2c(NC34CC5CC(CC(C5)C3)C4)c(CCc3ccccc3)nc2c1 | 7 |  | 
32 | Cc1noc(C)c1-c1ccn2c(NC(C)(C)CC(C)(C)C)c(CCc3ccccc3)nc2c1 | 1 |  | 
33 | COc1ccc(CCc2nc3cc(-c4c(C)noc4C)ccn3c2NC2CCCCC2)cc1OC | 8 |  | IC50 (CREB-binding protein [1]): 0.75 µM
34 | CCOc1ccc(CCc2nc3cc(-c4c(C)noc4C)ccn3c2NC2CCCCC2)cc1 | 30 |  | 
35 | COc1ccc(CCc2nc3cc(-c4c(C)noc4C)ccn3c2NC23CC4CC(CC(C4)C2)C3)cc1 | 8 |  | 
36 | COc1ccc(CCc2nc3cc(-c4c(C)noc4C)ccn3c2NCc2ccccc2)cc1 | 4 |  | 
